Data: ChEMBL document CHEMBL1128306, “Design, synthesis, and evaluation of A/C/D-ring analogs of the fungal metabolite K-76 as potential complement inhibitors” (J Med Chem, 1995)

Legend:
[1] = test system: T-cell; test: Inhibitory activity against lectin-stimulated T cell proliferation; assay type: functional, cell-based
[2] = species on record: Homo sapiens; test: Inhibitory activity against mitogen-stimulated PBL proliferation; assay type: functional
[3] = Inhibitory activity against C5a production by activated human serum complement; assay type: functional
In short: (§1)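 Human serum aliquots (400 μL) equilibrated at 37 °C with varying compound concentrations in 0.1 M Hepes, 0.15 N NaCl, pH 7.4. Complement activated with heat-aggregated IgG at 14 mg/mL, 10 min at 37 °C. C3a[desArg] and C5a[desArg] were measured by radioimmunoassay. Triplicates were averaged. Fractional inhibition is relative to the no-compound sample and the background without aggregated IgG.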

[4] = Inhibitory activity against hemolysis (complement-mediated erythrocyte lysis) of antibody-sensitized sheep erythrocytes using human serum as complementary source; assay type: functional
In short: (§2)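 Antibody-sensitized sheep erythrocytes were exposed to compounds and to human serum in 0.1 M HEPES, 0.15 N NaCl, pH 7.4. Serum dilution was pre-set to lyse 80–90% of cells. Incubation 60 min at 37 °C, then centrifugation and supernatant A410 for hemoglobin release. Triplicate controls without serum were subtracted. Inhibition is relative to the no-compound sample.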

[5] = Inhibitory activity against hemolysis of antibody-sensitized sheep erythrocytes using human serum as complementary source in multiple assay; assay type: functional; in short: as §2
[6] = (§3) Compound was tested to inhibit the production of C5a relative to C3a; assay type: functional, Homo sapiens; in short: as §1
[7] = species on record: Homo sapiens; test: Inhibitory activity against mitogen-stimulated PBL proliferation; Range 1.7-2.8 mM; assay type: functional
[8] = as §3; assay type: functional, Homo sapiens; in short: as §1; remark: listed apart in the source

C[C@@H]1CCC2C(C)(C)[C@H](O)[C@H](O)C[C@]2(C)[C@@]12Cc1c(O)cc(C(=O)O)c(C=O)c1O2 (stereo not given in full)
inhibition [1]: Inhibit | IC50 [2]: 500 µM | IC50 [3]: 3000 µM | IC50 ([4]; read-out: IC50): 300 µM | IC50 [5]: 570 µM

COc1ccc(C(=O)O)c2c1CC(C)(C1CC=C(C)CC1)O2 (stereo not given)
IC50 [6]: 6000 µM | IC50 [7]: < 2800 µM | IC50 [8]: 8000 µM

CC1=CCC(C2(C)Cc3c(O)ccc(C(=O)O)c3O2)CC1 (stereo not given)
IC50 [7]: < 2800 µM | IC50 [4]: Less Effective
